Columns and labels:
[1] = target: Kappa-type opioid receptor (Cavia porcellus, UniProt P41144); assay: Inhibition of [3H]U-69593 binding to Opioid receptor kappa 1 of plasma membrane homogenates of guinea pig brain; assay type: cell-free
[2] = organism: Cavia porcellus; assay: Ability to inhibit the electrically evoked contraction of the guinea pig ileum; assay type: functional, organism-based
In short: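 Longitudinal muscle-myenteric plexus strips from male Hartley guinea pigs (250-500 g) in 37 °C oxygenated Krebs, 1 g tension, transmural stimulation 0.1 Hz, 0.4-ms supramaximal pulses. At least four tissues; IC50 by Hill equation fit.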

[3] = target: Mu-type opioid receptor (Cavia porcellus, UniProt P97266); assay: Inhibition of [3H]DAMGO binding to Opioid receptor mu 1 of guinea pig brain membrane homogenates
Sequence of Mu-type opioid receptor (P97266 whole entry): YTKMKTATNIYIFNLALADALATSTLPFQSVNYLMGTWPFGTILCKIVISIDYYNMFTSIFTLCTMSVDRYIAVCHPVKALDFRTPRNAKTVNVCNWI

[4] = tested on: Kappa opioid receptor (Cavia porcellus); assay: Central (GPB) and Peripheral (GPI) Nervous Systems Selectivity at kappa Opioid Receptor
[5] = Relative binding to mu and kappa opioid receptors (ratio of IC50)
[6] = Relative binding to delta and kappa opioid receptors (ratio of IC50)

Sequence of Kappa-type opioid receptor (P41144 whole entry): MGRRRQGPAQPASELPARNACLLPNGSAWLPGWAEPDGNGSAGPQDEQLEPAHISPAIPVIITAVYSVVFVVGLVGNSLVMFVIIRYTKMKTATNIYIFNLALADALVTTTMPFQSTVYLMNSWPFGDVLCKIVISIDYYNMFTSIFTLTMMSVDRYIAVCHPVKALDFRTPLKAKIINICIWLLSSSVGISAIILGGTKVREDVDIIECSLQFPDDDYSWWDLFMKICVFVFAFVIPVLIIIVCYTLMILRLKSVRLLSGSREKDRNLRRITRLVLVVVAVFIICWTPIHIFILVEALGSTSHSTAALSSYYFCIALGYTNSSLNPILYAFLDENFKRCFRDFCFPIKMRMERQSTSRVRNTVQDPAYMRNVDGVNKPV

IC50 [2] [nM]	SMILES	IC50 [1] [nM]	IC50 [3] [nM]	also measured
–	CC[C@H](C)[C@H](NC(=O)[C@H](CCCNC(=N)N)NC(=O)[C@H](CCCNC(=N)N)NC(=O)[C@H](CCCCN)NC(=O)[C@H](Cc1ccccc1)NC(=O)CNC(=O)CNC(=O)[C@@H](N)Cc1ccc(O)cc1)C(=O)N[C@H](CC(=O)O)C(=O)N1CCC[C@H]1C(=O)N[C@@H](CCCCN)C(N)=O	17.5	555	–
13300	CC[C@H](C)[C@H](NC(=O)[C@H](CCCCN)NC(=O)[C@H](CCCN=C(N)N)NC(=O)[C@H](CC(C)C)NC(=O)[C@H](Cc1ccccc1)NC(=O)[C@H](CC(=O)O)NC(=O)CNC(=O)[C@@H](N)Cc1ccc(O)cc1)C(=O)N[C@@H](CCCN=C(N)N)C(=O)N1CCC[C@H]1C(=O)N[C@@H](CCCCN)C(N)=O	–	–	–
16000	CC[C@H](C)[C@H](NC(=O)[C@H](CCCN=C(N)N)NC(=O)[C@@H]1CCCCNC(=O)C[C@@H](NC(=O)[C@@H](N)Cc2ccc(O)cc2)C(=O)NCC(=O)N[C@@H](Cc2ccccc2)C(=O)N[C@@H](CC(C)C)C(=O)N1)C(=O)N[C@@H](CCCN=C(N)N)C(=O)N1CCC[C@H]1C(=O)N[C@@H](CCCCN)C(N)=O	–	–	–
4160	CC[C@H](C)[C@H](NC(=O)[C@H](CCCN=C(N)N)NC(=O)[C@H](CCCN=C(N)N)NC(=O)[C@H](CCCCN)NC(=O)[C@H](Cc1ccccc1)NC(=O)CNC(=O)CNC(=O)[C@@H](N)Cc1ccc(O)cc1)C(=O)N[C@H](CC(=O)O)C(=O)N1CCC[C@H]1C(=O)N[C@@H](CCCCN)C(N)=O	–	–	–
–	CC[C@H](C)[C@H](NC(=O)[C@H](CCCNC(=N)N)NC(=O)[C@@H]1CCCCNC(=O)C[C@H](NC(=O)[C@@H](N)Cc2ccc(O)cc2)C(=O)NCC(=O)N[C@@H](Cc2ccccc2)C(=O)N[C@@H](CC(C)C)C(=O)N1)C(=O)N[C@@H](CCCNC(=N)N)C(=O)N1CCC[C@H]1C(=O)N[C@@H](CCCCN)C(N)=O	110	3.4	–
–	CC[C@H](C)[C@H](NC(=O)[C@H](CCCCN)NC(=O)[C@H](CCCN=C(N)N)NC(=O)[C@H](CC(C)C)NC(=O)[C@H](Cc1ccccc1)NC(=O)[C@H](CC(=O)O)NC(=O)CNC(=O)[C@@H](N)Cc1ccc(O)cc1)C(=O)N[C@@H](CCCN=C(N)N)C(=O)N1CCC[C@@H]1C(=O)N[C@H](CCCCN)C(N)=O	–	–	Ratio [4]: 72 Ratio; Selectivity [5]: 7 Ratio; Selectivity [6]: 9.5 Ratio
–	CC[C@H](C)[C@H](NC(=O)[C@H](CCCNC(=N)N)NC(=O)[C@@H]1CCCCNC(=O)C[C@@H](NC(=O)[C@@H](N)Cc2ccc(O)cc2)C(=O)NCC(=O)N[C@@H](Cc2ccccc2)C(=O)N[C@@H](CC(C)C)C(=O)N1)C(=O)N[C@@H](CCCNC(=N)N)C(=O)N1CCC[C@H]1C(=O)N[C@@H](CCCCN)C(N)=O	100	2980	–
14.2	CC[C@H](C)[C@H](NC(=O)[C@H](CCCN=C(N)N)NC(=O)[C@H](CCCCN)NC(=O)[C@H](CC(C)C)NC(=O)[C@H](Cc1ccccc1)NC(=O)CNC(=O)[C@H](CC(=O)O)NC(=O)[C@@H](N)Cc1ccc(O)cc1)C(=O)N[C@@H](CCCN=C(N)N)C(=O)N1CCC[C@H]1C(=O)N[C@@H](CCCCN)C(N)=O	–	–	–
4900	CC[C@H](C)[C@H](NC(=O)[C@H](CCCCN)NC(=O)[C@H](CCCN=C(N)N)NC(=O)[C@H](CC(C)C)NC(=O)[C@H](Cc1ccccc1)NC(=O)[C@@H](CC(=O)O)NC(=O)CNC(=O)[C@@H](N)Cc1ccc(O)cc1)C(=O)N[C@@H](CCCN=C(N)N)C(=O)N1CCC[C@H]1C(=O)N[C@@H](CCCCN)C(N)=O	–	–	–
–	CC[C@H](C)[C@H](NC(=O)[C@H](CCCCN)NC(=O)[C@H](CCCNC(=N)N)NC(=O)[C@H](CC(C)C)NC(=O)[C@H](Cc1ccccc1)NC(=O)[C@H](CC(=O)O)NC(=O)CNC(=O)[C@@H](N)Cc1ccc(O)cc1)C(=O)N[C@@H](CCCNC(=N)N)C(=O)N1CCC[C@H]1C(=O)N[C@@H](CCCCN)C(N)=O	190	1320	–
–	CC[C@H](C)[C@H](NC(=O)[C@H](CCCN=C(N)N)NC(=O)[C@@H]1CCCCNC(=O)C[C@@H](NC(=O)[C@@H](N)Cc2ccc(O)cc2)C(=O)NCC(=O)N[C@H](Cc2ccccc2)C(=O)N[C@@H](CC(C)C)C(=O)N1)C(=O)N[C@@H](CCCN=C(N)N)C(=O)N1CCC[C@@H]1C(=O)N[C@H](CCCCN)C(N)=O	–	–	Ratio [4]: 160 Ratio; Selectivity [5]: 29.8 Ratio; Selectivity [6]: 9.1 Ratio
610	CC[C@H](C)[C@H](NC(=O)[C@H](CCCN=C(N)N)NC(=O)[C@@H]1CCCCNC(=O)C[C@H](NC(=O)[C@@H](N)Cc2ccc(O)cc2)C(=O)NCC(=O)N[C@@H](Cc2ccccc2)C(=O)N[C@@H](CC(C)C)C(=O)N1)C(=O)N[C@@H](CCCN=C(N)N)C(=O)N1CCC[C@H]1C(=O)N[C@@H](CCCCN)C(N)=O	–	–	–
–	CC[C@H](C)[C@H](NC(=O)[C@H](CCCNC(=N)N)NC(=O)[C@H](CCCCN)NC(=O)[C@H](CC(C)C)NC(=O)[C@H](Cc1ccccc1)NC(=O)CNC(=O)[C@H](CC(=O)O)NC(=O)[C@@H](N)Cc1ccc(O)cc1)C(=O)N[C@@H](CCCNC(=N)N)C(=O)N1CCC[C@H]1C(=O)N[C@@H](CCCCN)C(N)=O	1.5	0.08	–
–	CC[C@H](C)[C@H](NC(=O)[C@H](CCCN=C(N)N)NC(=O)[C@@H]1CCCCNC(=O)C[C@H](NC(=O)[C@@H](N)Cc2ccc(O)cc2)C(=O)NCC(=O)N[C@H](Cc2ccccc2)C(=O)N[C@@H](CC(C)C)C(=O)N1)C(=O)N[C@@H](CCCN=C(N)N)C(=O)N1CCC[C@@H]1C(=O)N[C@H](CCCCN)C(N)=O	–	–	Ratio [4]: 5.6 Ratio; Selectivity [5]: 0.03 Ratio; Selectivity [6]: 0.11 Ratio
–	CC[C@H](C)[C@H](NC(=O)[C@H](CCCN=C(N)N)NC(=O)[C@H](CCCN=C(N)N)NC(=O)[C@H](CCCCN)NC(=O)[C@H](Cc1ccccc1)NC(=O)CNC(=O)CNC(=O)[C@@H](N)Cc1ccc(O)cc1)C(=O)N[C@@H](CC(=O)O)C(=O)N1CCC[C@H]1C(=O)N[C@@H](CCCCN)C(N)=O	35	400	–
–	CC[C@H](C)[C@H](NC(=O)[C@H](CCCCN)NC(=O)[C@H](CCCNC(=N)N)NC(=O)[C@H](CC(C)C)NC(=O)[C@H](Cc1ccccc1)NC(=O)[C@@H](CC(=O)O)NC(=O)CNC(=O)[C@@H](N)Cc1ccc(O)cc1)C(=O)N[C@@H](CCCNC(=N)N)C(=O)N1CCC[C@H]1C(=O)N[C@@H](CCCCN)C(N)=O	47	660	–
–	CC[C@H](C)[C@H](NC(=O)[C@H](CCCCN)NC(=O)[C@H](CCCN=C(N)N)NC(=O)[C@H](CC(C)C)NC(=O)[C@H](Cc1ccccc1)NC(=O)[C@@H](CC(=O)O)NC(=O)CNC(=O)[C@@H](N)Cc1ccc(O)cc1)C(=O)N[C@@H](CCCN=C(N)N)C(=O)N1CCC[C@@H]1C(=O)N[C@H](CCCCN)C(N)=O	–	–	Ratio [4]: 110 Ratio; Selectivity [5]: 14 Ratio; Selectivity [6]: 19 Ratio

SMILES	IC50 [2] [nM]	IC50 [1] [nM]	IC50 [3] [nM]	also measured
CC[C@@H](C)[C@H]1NC(=O)[C@H](CCCN=C(N)N)NC(=O)[C@@H](CCCN=C(N)N)NC(=O)[C@H](NC(=O)[C@@H](Cc2ccccc2)NC(=O)CNC(=O)CNC(=O)[C@H](N)Cc2ccc(O)cc2)CCCCNC(=O)C[C@H](C(=O)N2CCC[C@H]2C(=O)N[C@H](CCCCN)C(N)=O)NC1=O	9300	100	120	–
CC[C@H](C)[C@H](NC(=O)[C@H]1CCCCNC(=O)C[C@H](NC(=O)CNC(=O)[C@@H](N)Cc2ccc(O)cc2)C(=O)N[C@H](Cc2ccccc2)C(=O)N[C@@H](CC(C)C)C(=O)N[C@H](CCCN=C(N)N)C(=O)N1)C(=O)N[C@@H](CCCN=C(N)N)C(=O)N1CCC[C@@H]1C(=O)N[C@H](CCCCN)C(N)=O	600	4.9	310	–
CC[C@H](C)[C@H](NC(=O)[C@H]1CCCCNC(=O)C[C@@H](NC(=O)CNC(=O)[C@@H](N)Cc2ccc(O)cc2)C(=O)N[C@H](Cc2ccccc2)C(=O)N[C@@H](CC(C)C)C(=O)N[C@H](CCCN=C(N)N)C(=O)N1)C(=O)N[C@@H](CCCN=C(N)N)C(=O)N1CCC[C@@H]1C(=O)N[C@H](CCCCN)C(N)=O	1500	25	740	–
CC[C@@H](C)[C@H]1NC(=O)[C@H](CCCNC(=N)N)NC(=O)[C@@H](CCCNC(=N)N)NC(=O)[C@H](NC(=O)[C@@H](Cc2ccccc2)NC(=O)CNC(=O)CNC(=O)[C@H](N)Cc2ccc(O)cc2)CCCCNC(=O)C[C@@H](C(=O)N2CCC[C@H]2C(=O)N[C@H](CCCCN)C(N)=O)NC1=O	2500	6.6	12	–
